Test [1] has as its target T1, Potassium channel subfamily K member 13 (Homo sapiens) (UniProt Q9HB14).
T1 sequence (whole entry): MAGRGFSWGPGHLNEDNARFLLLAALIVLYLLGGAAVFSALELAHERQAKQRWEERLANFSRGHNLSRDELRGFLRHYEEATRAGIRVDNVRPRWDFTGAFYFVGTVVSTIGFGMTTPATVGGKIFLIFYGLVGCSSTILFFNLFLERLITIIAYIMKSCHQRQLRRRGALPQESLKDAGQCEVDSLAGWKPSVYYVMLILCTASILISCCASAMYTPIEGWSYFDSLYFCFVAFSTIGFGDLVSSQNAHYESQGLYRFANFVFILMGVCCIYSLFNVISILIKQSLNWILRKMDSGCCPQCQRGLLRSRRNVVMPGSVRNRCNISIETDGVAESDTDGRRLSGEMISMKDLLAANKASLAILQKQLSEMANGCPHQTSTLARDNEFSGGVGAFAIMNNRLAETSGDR
Description: Activation of recombinant human THIK1 expressed in HEK293T cells assessed as increase in K+ current amplitude at 10 uM by whole cell voltage clamp electrophysiological analysis. The format is cell-based. Put shortly:
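HEK-293T cells transiently transfected with the human K2P channel. Whole-cell clamp at -60 mV, 500-ms ramp -120 to +60 mV. Pipette 140 KCl (pH 7.4), external 145 NaCl/4 KCl (pH 7.3). Compound 10 μM, diluted from 10 mM DMSO stock into external solution.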

Test [2] has as its system T2, Potassium channel subfamily K member 2 (Homo sapiens), O95069 [I158A].
T2 sequence (whole entry): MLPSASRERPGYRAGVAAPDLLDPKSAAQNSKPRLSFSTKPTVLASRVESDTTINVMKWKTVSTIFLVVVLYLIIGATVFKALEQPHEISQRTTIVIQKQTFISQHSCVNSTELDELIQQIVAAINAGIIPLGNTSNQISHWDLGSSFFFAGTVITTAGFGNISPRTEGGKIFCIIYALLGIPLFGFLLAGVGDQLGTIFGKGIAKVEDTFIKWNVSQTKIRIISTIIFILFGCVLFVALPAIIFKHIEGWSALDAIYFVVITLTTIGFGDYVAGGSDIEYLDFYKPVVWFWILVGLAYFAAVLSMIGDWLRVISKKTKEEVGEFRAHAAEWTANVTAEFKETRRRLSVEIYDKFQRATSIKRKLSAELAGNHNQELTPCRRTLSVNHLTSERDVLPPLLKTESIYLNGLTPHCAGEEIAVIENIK
Description: Activation of recombinant human TREK1 I158A mutant expressed in HEK293T cells assessed as increase in K+ current amplitude by whole cell voltage clamp electrophysiological analysis. It is filed as cell-based. The procedure, abridged:
(§1)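 Transiently transfected HEK-293T cells, whole-cell voltage clamp. Held at -60 mV, 500-ms ramp -120 to +60 mV. Pipette (mM) 140 KCl, 5 EGTA, 10 HEPES, pH 7.4; external 145 NaCl, 4 KCl, pH 7.3. Compound diluted from 10 mM DMSO stock and applied extracellularly. Current increase over control fitted to concentration–response curves for EC50.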

The subject of test [3] is Potassium channel subfamily K member 2 (Homo sapiens), O95069 [Y285A]. Description: Activation of recombinant human TREK1 Y285A mutant expressed in HEK293T cells assessed as increase in K+ current amplitude by whole cell voltage clamp electrophysiological analysis. The format is cell-based. The procedure, abridged:
as §1

Test [4] deals with Potassium channel subfamily K member 2 (Homo sapiens, UniProt O95069, T156A). Description: Activation of recombinant human TREK1 T156A mutant expressed in HEK293T cells assessed as increase in K+ current amplitude by whole cell voltage clamp electrophysiological analysis. It is filed as cell-based. Put shortly:
as §1

The target of test [5] is Potassium channel subfamily K member 2 (Homo sapiens, UniProt O95069, I293A). Description: Activation of recombinant human TREK1 I293A mutant expressed in HEK293T cells assessed as increase in K+ current amplitude by whole cell voltage clamp electrophysiological analysis. The format is cell-based. The procedure, abridged: as §1
For test [6], the target named is Potassium channel subfamily K member 2 (Homo sapiens, UniProt O95069, G275C). Description: Activation of recombinant human TREK1 G275C mutant expressed in HEK293T cells assessed as increase in K+ current amplitude by whole cell voltage clamp electrophysiological analysis. The format is cell-based. Put shortly: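 Human TREK-1 G275C expressed in HEK-293T, whole-cell ramp recordings. Tested with or without MTSET, 1 mM final, diluted from 0.5 M DMSO stock within 120 s of application. Concentration–response curves for EC50, n = 5–19; 10 μM single-point comparison by one-way ANOVA with Tukey test.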

The target in test [7] is T3, Potassium channel subfamily K member 2 (Rattus norvegicus) (UniProt Q920B6).
T3 sequence (whole entry): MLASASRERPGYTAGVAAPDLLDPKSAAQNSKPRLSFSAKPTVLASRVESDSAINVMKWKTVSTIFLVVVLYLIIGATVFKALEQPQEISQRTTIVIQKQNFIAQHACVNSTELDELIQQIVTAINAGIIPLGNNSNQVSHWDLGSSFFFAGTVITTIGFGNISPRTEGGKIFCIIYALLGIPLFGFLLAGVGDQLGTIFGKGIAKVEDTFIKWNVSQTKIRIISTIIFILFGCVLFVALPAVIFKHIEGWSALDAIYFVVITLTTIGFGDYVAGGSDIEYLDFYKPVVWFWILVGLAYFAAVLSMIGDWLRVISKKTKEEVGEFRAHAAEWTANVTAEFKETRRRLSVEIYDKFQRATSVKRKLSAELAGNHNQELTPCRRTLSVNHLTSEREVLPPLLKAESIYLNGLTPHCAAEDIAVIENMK
Description: Activation of TREK in depolarized Sprague-Dawley rat DRG neurons assessed as increase in K+ current amplitude at 10 uM by whole cell voltage clamp electrophysiological analysis relative to control.

The next test deals with Mus musculus. Description: Analgesic activity in mouse assessed as increase in tail flick latency time at 5 mg/kg, ip at 5 to 52 degC by tail immersion test. It is filed as functional, organism-based. The procedure, abridged: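 Male BALB/c or C57BL/6 mice, 6–8 weeks, acclimated in a holder 15 min/day for 3 days. Distal 3 cm of tail immersed at 5, 20, 40, 46 or 52 °C; flick latency recorded, cut-off 15 s. Compound i.p. in 5% DMSO/5% Tween 80/90% saline (1.25–10 mg/kg at 52 °C; 5 mg/kg across temperatures).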

The source made the active and inactive calls.

Potassium channel subfamily K member 2 (Homo sapiens, UniProt O95069, G275C), sequence (O95069 whole entry G275C): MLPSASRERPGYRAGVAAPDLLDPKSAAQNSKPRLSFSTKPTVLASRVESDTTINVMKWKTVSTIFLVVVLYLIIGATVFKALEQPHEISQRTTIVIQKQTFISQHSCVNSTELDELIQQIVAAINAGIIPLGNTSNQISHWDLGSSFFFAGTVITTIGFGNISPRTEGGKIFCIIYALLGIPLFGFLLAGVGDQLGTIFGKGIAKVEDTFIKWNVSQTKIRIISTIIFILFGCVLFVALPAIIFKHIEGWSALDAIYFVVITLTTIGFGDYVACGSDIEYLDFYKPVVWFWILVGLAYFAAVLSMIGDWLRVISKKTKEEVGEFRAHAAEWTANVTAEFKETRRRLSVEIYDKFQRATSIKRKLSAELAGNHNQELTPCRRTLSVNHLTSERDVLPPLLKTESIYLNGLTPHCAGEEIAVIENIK
Potassium channel subfamily K member 2 (Homo sapiens, UniProt O95069, I293A), sequence (O95069 whole entry I293A): as the sequence (O95069 whole entry G275C) above, with C275G, I293A counted along it
Potassium channel subfamily K member 2 (Homo sapiens, UniProt O95069, T156A), sequence (O95069 whole entry T156A): as the sequence (O95069 whole entry G275C) above, with T156A, C275G counted along it

On to `Cc1ccc2nc(-c3ccc(NC(=O)[C@@H]4CC[C@H](C(=O)O)C4)cc3)sc2c1`, for which the result (in test [1]; in the test with Mus musculus) was Active. The result in test [2] and in test [3] was inactive. Also, the figures for the EC50 in test [4], in test [5] and in test [6] were 7.57 µM, 7.98 µM and 15.2 µM, respectively. In addition, the Activity in test [7] amounted to 24%.

The values are drawn from ChEMBL document CHEMBL4354866, “TREK Channel Family Activator with a Well-Defined Structure-Activation Relationship for Pain and Neurogenic Inflammation” (J Med Chem, 2020).
